Calls of active or inactive are those of the source. No cut-off for these calls is given here.
What was measured:
[1] = Cytotoxicity against human 12Z cells transfected with control shRNA assessed as reduction in cell viability at 0.01 to 100 uM after 72 hrs by crystal violet staining fluorescence assay; format: toxicity, cell-based; settings: dose 0.01-100 µM
[2] = system: 12Z; test: Induction of cell death in human 12Z cells transfected with shARID1A assessed as increase in ratio of dead to live cells at 100 nM after 16 hrs by Matrigel based analysis; format: functional
Summary of the method: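 12Z cells were siRNA-transfected and drug-treated 24 h post-transfection. At 48 h, 10,000 cells in 0.3 mg/mL Matrigel were seeded on Matrigel-coated wells in serum-free medium with 100 nM A-485 or vehicle.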

[3] = system: 12Z; test: Inhibition of cell migration in human 12Z cells transfected with shARID1A at 31 to 316 nM after 24 hrs by Matrigel based analysis; format: functional; settings: dose 31-316 nM, in the assay text read “culture-insert gap assay” for “Matrigel based analysis”
Summary of the method: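 12Z cells (4,000/well) in 4-well culture inserts were transduced with control or shARID1A lentivirus (MOI 100). Serum-free medium with drug or vehicle was added after 24 hr, and inserts were removed at 16 hr. Front distances at 16 points were imaged at 0 and 24 hr, and migration was taken as the 0 h minus 24 h mean distance.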

[4] = Cytotoxicity against human 12Z cells assessed as reduction in cell viability after 72 hrs at 0.01 to 100 uM by calcein-AM stainig based fluorescence assay; format: toxicity; settings: dose 0.01-100 µM
Summary of the method: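 12Z cells seeded at 4,000 cells/well, transfected 24 h later, then drug-treated 24 h after transfection for 48–72 hr. Viable cells were read after 1 h with 2 μg/mL calcein-AM as fluorescence.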

[5] = target: Histone acetyltransferase p300 (Homo sapiens) (UniProt Q09472); test: Inhibition of P300 in human 12Z cells assessed as reduction in H3K27ac expression at 0.01 to 100 uM for 24 hrs by western blot analysis; format: cell-based; settings: dose 0.01-100 µM
Histone acetyltransferase p300 (Homo sapiens), sequence (Q09472 whole entry): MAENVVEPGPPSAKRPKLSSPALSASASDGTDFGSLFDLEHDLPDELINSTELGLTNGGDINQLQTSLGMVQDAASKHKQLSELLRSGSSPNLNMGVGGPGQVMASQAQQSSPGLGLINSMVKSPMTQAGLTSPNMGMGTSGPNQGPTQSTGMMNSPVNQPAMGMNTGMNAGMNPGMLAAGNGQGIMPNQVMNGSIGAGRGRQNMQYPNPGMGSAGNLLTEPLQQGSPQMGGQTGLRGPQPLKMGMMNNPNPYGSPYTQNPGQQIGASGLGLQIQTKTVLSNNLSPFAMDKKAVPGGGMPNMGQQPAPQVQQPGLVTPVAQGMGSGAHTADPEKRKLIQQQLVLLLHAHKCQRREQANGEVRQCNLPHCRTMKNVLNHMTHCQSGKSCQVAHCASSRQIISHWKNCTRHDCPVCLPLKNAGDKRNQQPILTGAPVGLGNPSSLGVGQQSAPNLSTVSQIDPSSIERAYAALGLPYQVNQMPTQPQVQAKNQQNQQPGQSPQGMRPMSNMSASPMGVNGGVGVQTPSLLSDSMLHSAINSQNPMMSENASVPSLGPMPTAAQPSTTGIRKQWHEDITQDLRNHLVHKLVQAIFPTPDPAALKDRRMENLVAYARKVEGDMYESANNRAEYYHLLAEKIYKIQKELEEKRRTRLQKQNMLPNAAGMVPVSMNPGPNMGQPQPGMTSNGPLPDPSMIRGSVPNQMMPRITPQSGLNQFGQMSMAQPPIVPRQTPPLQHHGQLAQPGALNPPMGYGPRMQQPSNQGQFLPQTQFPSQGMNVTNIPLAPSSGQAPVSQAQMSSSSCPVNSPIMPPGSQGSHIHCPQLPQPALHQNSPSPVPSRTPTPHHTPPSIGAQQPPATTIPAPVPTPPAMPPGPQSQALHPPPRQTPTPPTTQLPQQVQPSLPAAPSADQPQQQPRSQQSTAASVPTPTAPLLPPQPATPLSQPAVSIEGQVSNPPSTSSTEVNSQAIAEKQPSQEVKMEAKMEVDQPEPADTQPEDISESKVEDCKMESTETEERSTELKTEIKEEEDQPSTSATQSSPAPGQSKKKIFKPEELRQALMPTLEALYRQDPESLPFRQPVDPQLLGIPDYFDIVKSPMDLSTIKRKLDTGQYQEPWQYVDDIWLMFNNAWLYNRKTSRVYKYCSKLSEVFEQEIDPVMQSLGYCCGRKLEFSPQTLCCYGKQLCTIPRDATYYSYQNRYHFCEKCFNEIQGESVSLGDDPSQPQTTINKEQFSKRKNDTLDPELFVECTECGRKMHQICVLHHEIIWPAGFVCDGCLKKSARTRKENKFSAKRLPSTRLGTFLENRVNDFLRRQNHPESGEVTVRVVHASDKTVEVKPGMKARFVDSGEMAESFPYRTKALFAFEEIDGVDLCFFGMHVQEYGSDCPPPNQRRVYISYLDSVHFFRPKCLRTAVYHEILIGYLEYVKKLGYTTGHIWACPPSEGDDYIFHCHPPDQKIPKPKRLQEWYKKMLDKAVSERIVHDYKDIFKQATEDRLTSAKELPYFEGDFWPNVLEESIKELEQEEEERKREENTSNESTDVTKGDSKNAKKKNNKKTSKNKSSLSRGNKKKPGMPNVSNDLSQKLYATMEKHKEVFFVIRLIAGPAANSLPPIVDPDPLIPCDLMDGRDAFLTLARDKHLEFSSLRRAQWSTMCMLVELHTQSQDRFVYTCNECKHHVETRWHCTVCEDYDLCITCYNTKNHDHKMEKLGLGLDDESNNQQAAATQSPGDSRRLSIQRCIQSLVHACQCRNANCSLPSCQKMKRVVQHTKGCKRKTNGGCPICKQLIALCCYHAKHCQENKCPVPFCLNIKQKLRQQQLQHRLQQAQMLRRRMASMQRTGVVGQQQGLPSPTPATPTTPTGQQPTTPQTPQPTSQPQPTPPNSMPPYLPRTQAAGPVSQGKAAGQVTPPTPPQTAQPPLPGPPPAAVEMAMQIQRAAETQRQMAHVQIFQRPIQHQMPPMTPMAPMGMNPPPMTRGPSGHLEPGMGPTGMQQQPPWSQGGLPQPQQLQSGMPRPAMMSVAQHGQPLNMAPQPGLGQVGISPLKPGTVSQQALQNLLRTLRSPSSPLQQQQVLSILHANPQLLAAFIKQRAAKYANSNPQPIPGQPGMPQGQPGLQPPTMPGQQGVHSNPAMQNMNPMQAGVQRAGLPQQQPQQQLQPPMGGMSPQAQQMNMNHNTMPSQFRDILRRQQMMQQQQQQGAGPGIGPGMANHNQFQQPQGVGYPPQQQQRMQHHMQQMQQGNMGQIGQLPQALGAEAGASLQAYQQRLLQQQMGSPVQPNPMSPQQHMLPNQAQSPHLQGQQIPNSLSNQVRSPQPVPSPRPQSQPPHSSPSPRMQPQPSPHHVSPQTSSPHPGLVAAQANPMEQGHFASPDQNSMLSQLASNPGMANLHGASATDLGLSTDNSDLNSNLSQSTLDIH
Summary of the method: (§1)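 Histones were acid-extracted from A-485-treated 12Z cells with 0.2 N HCl in the presence of sodium butyrate. Extracts were run on a 15% SDS-PAGE gel and blotted with H3K27ac (1:1,000) and total H3 (1:2,000) antibodies, with IRDye 800CW secondary and fluorescence imaging.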

[6] = Cytotoxicity against human 12Z cells assessed as reduction in cell viability after 6 days by crystal violet staining based assay; format: toxicity
Summary of the method: (§2)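 12Z cells seeded at 100 cells/well and, after 24 h, treated with A-485 from 10 nM to 100 μM. After 6 days, colonies stained with crystal violet and counted.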

[7] = target: Histone acetyltransferase p300 (Homo sapiens) (UniProt Q09472); test: Inhibition of P300 in human 12Z cells transfected with shARID1A assessed as decrease in SERPINE1 RNA expression at 100 nM for 24 hrs by Western blot analysis; format: cell-based
[8] = Cytotoxicity against human 12Z cells transfected with shARID1A assessed as reduction in cell viability after 6 days by crystal violet staining based assay; format: functional; settings: 144 h; summary of the method: as §2
[9] = Cytotoxicity against human 12Z cells transfected with control shRNA assessed as reduction in cell viability after 6 days by crystal violet staining based assay; format: toxicity; summary of the method: as §2
[10] = system: 12Z; test: Growth inhibition of human 12Z cells transfected with shARID1A assessed as reduction in cell viability at 0.01 to 100 uM after 72 hrs by crystal violet staining fluorescence assay; format: functional, cell-based; settings: dose 0.01-100 µM
[11] = target: Histone acetyltransferase p300 (Homo sapiens) (UniProt Q09472); test: Inhibition of P300 in human 12Z cells assessed as reduction in H3K27ac expression at 316 nM for 24 hrs by western blot analysis; format: cell-based; summary of the method: as §1
[12] = target: Histone acetyltransferase p300 (Homo sapiens) (UniProt Q09472); test: Inhibition of P300 in human 12Z cells transfected with shARID1A assessed as decrease in SERPINE1 RNA expression at 100 nM by RNA-seq analysis; format: cell-based
[13] = system: 12Z; test: Inhibition of cell invasion in human 12Z cells transfected with shARID1A at 10 to 100 nM after 24 hrs by transwell invasion assay; format: functional, cell-based; settings: dose 10-100 nM
Summary of the method: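 12Z cells were siRNA-transfected and drug added 24 h later. At 48 h, 30,000 cells in 0.3 mg/mL Matrigel were seeded on Matrigel-coated 8 μm transwells, with serum-free medium on top and 5% FBS medium below, drug in both chambers. After 16 hr, cells were stained with calcein-AM, unmigrated cells were removed, and five fields/well were imaged and counted.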

[14] = system: 12Z; test: Induction of anchorage-dependent cell death in human 12Z cells assessed as increase in caspase3/7 level at 100 nM after 24 hrs by caspase-Glo 3/7 assay; format: functional, cell-based
Summary of the method: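 The Caspase-Glo 3/7 assay was run in suspension. siRNA-transfected 12Z cells (48 hr), drug-treated for 24 hr, were seeded at 10,000 cells/well on cell-repellent plates in serum-free DMEM/F12 with A-485 or vehicle. After 24 hr, Caspase-Glo reagent was added 1:1 and incubated 1 hr at 37°C before reading luminescence.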

[15] = target: Histone acetyltransferase p300 (Homo sapiens) (UniProt Q09472); test: Inhibition of P300 in human 12Z cells transfected with shARID1A assessed as affected in H3K27ac expression at 1 uM for 24 hrs by CUT and run analysis; format: cell-based

CNC(=O)Nc1ccc2c(c1)CC[C@@]21OC(=O)N(CC(=O)N(Cc2ccc(F)cc2)[C@@H](C)C(F)(F)F)C1=O [A-485]
Activity [1]: Toxic
Activity [2]: Active
inhibition [3]: Active
Activity [4]: Toxic
inhibition [5]: Active
IC50 at 6 days [6]: 3.32 µM
inhibition [7]: Active
IC50 [8]: 5.35 µM
IC50 at 6 days [9]: 3.61 µM
growth inhibition (GI) [10]: Active
inhibition [11]: Active
inhibition [12]: Active
inhibition [13]: Active
Activity [14]: Active
inhibition [15]: Active
